Assay results published in ChEMBL document CHEMBL4261600 (Eur J Med Chem, 2018).
Activity calls are given as the source filed them.

Assays:
[1] = biological target: Ribosomal protein S6 kinase alpha-6 (Homo sapiens) (UniProt Q9UK32); assay: Binding affinity to wild-type human partial length C-terminal RSK4 kinase domain 2 (I401 to Y711 residues) expressed in bacterial expression system assessed as remaining unbound target protein level at 1000 nM by Kinomescan method relative to control
Procedure, shortened: (§1)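 KINOMEscan competition binding profile across a panel of 468 kinases and mutants, with the inhibitor tested at a single concentration of 1 μM. Binding is reported as percent of control, meaning signal relative to a DMSO control.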

[2] = biological target: Dual specificity mitogen-activated protein kinase kinase 3 (Homo sapiens) (UniProt P46734); assay: Binding affinity to wild-type human full length MEK3 (M1 to S318 residues) expressed in mammalian expression system assessed as remaining unbound target protein level at 1000 nM by Kinomescan method relative to control; procedure, shortened: as §1
[3] = biological target: Mitogen-activated protein kinase kinase kinase 19 (Homo sapiens) (UniProt Q56UN5); assay: Binding affinity to wild-type human partial length YSK4 (T1019 to H1328 residues) expressed in mammalian expression system assessed as remaining unbound target protein level at 1000 nM by Kinomescan method relative to control
Mitogen-activated protein kinase kinase kinase 19 (Homo sapiens), sequence (Q56UN5 whole entry, the tested form may be a part): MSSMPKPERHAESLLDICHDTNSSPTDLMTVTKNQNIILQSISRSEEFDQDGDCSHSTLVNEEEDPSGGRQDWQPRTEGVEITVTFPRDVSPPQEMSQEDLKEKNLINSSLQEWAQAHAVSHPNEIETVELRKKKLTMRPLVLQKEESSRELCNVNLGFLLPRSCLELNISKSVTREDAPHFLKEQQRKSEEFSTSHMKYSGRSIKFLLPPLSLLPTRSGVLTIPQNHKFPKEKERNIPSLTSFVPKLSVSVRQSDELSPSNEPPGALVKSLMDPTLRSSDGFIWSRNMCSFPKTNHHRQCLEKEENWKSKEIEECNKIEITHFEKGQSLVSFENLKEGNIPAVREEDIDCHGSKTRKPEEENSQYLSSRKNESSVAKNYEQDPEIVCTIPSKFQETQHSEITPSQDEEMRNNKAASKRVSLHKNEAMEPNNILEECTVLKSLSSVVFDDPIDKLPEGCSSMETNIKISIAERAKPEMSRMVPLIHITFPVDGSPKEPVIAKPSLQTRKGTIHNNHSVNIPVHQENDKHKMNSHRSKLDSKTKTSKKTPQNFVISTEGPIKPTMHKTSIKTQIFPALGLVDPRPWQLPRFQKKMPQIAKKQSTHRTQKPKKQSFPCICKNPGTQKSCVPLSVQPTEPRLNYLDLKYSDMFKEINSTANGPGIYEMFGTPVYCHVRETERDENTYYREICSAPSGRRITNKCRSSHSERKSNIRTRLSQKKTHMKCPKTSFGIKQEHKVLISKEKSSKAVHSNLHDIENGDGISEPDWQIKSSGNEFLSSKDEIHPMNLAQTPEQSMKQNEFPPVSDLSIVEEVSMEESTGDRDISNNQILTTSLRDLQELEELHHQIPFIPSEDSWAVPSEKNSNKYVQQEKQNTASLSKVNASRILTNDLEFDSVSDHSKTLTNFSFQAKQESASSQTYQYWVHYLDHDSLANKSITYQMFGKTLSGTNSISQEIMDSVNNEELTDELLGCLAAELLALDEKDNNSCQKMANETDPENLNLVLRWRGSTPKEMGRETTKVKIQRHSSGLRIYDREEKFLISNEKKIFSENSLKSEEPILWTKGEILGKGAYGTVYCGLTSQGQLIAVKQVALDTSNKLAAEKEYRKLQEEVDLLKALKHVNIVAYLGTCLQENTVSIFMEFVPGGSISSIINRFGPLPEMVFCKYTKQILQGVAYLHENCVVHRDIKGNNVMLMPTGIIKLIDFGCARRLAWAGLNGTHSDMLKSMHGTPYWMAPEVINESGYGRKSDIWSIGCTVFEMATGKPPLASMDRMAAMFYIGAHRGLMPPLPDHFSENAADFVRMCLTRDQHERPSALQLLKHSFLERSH

[4] = biological target: Cyclin-dependent kinase 18 (Homo sapiens) (UniProt Q07002); assay: Binding affinity to wild-type human full length PCTK3 (M3 to F474 residues) expressed in bacterial expression system assessed as remaining unbound target protein level at 1000 nM by Kinomescan method relative to control; procedure, shortened: as §1
[5] = biological target: Phosphatidylinositol 5-phosphate 4-kinase type-2 beta (Homo sapiens) (UniProt P78356); assay: Binding affinity to wild-type human full length PIP5K2B (M1 to T416 residues) expressed in bacterial expression system assessed as remaining unbound target protein level at 1000 nM by Kinomescan method relative to control
Phosphatidylinositol 5-phosphate 4-kinase type-2 beta (Homo sapiens), sequence (P78356 whole entry, the tested form may be a part): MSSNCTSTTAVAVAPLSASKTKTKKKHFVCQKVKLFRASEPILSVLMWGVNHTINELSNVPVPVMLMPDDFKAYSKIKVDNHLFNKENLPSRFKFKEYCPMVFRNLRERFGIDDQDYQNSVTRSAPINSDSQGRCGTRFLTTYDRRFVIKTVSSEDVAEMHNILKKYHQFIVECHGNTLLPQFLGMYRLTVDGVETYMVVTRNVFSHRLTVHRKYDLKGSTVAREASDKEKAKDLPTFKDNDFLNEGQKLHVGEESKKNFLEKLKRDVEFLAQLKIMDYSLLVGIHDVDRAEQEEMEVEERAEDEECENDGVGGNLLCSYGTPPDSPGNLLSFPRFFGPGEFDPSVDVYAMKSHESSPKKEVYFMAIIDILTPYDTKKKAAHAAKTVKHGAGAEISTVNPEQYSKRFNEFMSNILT
Procedure, shortened: (§2)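 Profiled in a KINOMEscan binding panel with the inhibitor at a single concentration of 1 μM. Binding to each kinase was read out as percent of control, relative to a DMSO control. Strong binders were defined as those with a percent control value below 1.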

[6] = biological target: RAC-alpha serine/threonine-protein kinase (Homo sapiens) (UniProt P31749); assay: Binding affinity to wild-type human partial length AKT1 expressed in bacterial expression system assessed as remaining unbound target protein level at 1000 nM by Kinomescan method relative to control; procedure, shortened: as §2
RAC-alpha serine/threonine-protein kinase (Homo sapiens), sequence (P31749 whole entry, the tested form may be a part): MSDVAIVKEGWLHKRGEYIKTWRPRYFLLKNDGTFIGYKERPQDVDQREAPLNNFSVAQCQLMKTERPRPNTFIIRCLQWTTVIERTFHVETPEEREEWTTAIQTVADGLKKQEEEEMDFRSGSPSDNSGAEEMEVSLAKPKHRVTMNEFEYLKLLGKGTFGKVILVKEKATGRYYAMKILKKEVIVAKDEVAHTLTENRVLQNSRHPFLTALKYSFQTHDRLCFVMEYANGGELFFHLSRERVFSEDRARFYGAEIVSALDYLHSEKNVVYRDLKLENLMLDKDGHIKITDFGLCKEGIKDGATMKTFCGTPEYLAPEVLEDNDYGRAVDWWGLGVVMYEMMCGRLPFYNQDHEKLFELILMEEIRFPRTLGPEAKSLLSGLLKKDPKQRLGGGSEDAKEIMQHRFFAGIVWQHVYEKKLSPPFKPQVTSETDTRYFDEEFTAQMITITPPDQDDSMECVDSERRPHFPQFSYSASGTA

[7] = biological target: Dual specificity protein kinase CLK2 (Homo sapiens) (UniProt P49760); assay: Binding affinity to wild-type human partial length CLK2 (D144 to R498 residues) expressed in bacterial expression system assessed as remaining unbound target protein level at 1000 nM by Kinomescan method relative to control; procedure, shortened: as §1
Dual specificity protein kinase CLK2 (Homo sapiens), sequence (P49760 whole entry, looked up, the tested form may be a part): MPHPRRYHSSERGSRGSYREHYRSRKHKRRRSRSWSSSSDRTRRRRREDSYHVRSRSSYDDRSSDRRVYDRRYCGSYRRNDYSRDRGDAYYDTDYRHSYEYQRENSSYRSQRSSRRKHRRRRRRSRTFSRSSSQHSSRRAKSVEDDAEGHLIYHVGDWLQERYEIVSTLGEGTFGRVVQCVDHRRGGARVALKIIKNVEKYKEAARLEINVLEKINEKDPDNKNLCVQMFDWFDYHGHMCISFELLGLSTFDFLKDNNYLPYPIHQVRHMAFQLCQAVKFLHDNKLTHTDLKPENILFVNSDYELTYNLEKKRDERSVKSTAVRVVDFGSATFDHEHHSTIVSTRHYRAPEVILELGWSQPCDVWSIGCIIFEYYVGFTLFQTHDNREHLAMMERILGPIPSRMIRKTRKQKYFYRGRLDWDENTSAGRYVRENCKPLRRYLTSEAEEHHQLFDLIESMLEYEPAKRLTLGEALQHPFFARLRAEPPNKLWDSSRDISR

[8] = biological target: STE20/SPS1-related proline-alanine-rich protein kinase (Homo sapiens) (UniProt Q9UEW8); assay: Binding affinity to wild-type human partial length STK39 (P43 to I357 residues) expressed in mammalian expression system assessed as remaining unbound target protein level at 1000 nM by Kinomescan method relative to control
MV4-11 [9] = assay: Antitumor activity against human MV4-11 cells xenografted in nu/nu mouse assessed as tumor growth inhibition at 10 mg/kg, po administered via gavage for 21 days measured on day 21 post last dose; format: functional, organism-based
Procedure, shortened: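 Female nu/nu mice, five weeks old, implanted subcutaneously in the right flank with 5 million MV4-11 cells in PBS/Matrigel 1:1. Daily oral gavage in 0.5% methylcellulose/0.4% Tween80 started at tumor volume 200–400 mm³, 10, 20 or 30 mg/kg/day or vehicle, 5 mice per group. Tumor volume (W²×L)/2 and body weight measured daily; mean ± SEM.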

[10] = biological target: Ribosomal protein S6 kinase alpha-6 (Homo sapiens) (UniProt Q9UK32); assay: Binding affinity to wild-type human partial length N-terminal RSK4 kinase domain 1 (M1 to E397 residues) expressed in mammalian expression system assessed as remaining unbound target protein level at 1000 nM by Kinomescan method relative to control
Procedure, shortened: (§3)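 KINOMEscan binding panel of 468 kinases/mutants. Inhibitor was tested at a single concentration of 1 μM. Binding is reported as percent of control, defined relative to a DMSO control.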

[11] = biological target: Dual specificity mitogen-activated protein kinase kinase 1 (Homo sapiens) (UniProt Q02750); assay: Binding affinity to wild-type human full length MEK1 (M1 to V393 residues) expressed in mammalian expression system assessed as remaining unbound target protein level at 1000 nM by Kinomescan method relative to control
Procedure, shortened: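 Single-point competition binding screen across a panel of 468 kinases and mutants, with the inhibitor at 1 μM. Binding is read out as percent of a DMSO control, and targets below 1 percent control were classed as strong binders.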

[12] = MRT (0 to infinity) in mouse at 10 mg/kg, po by LC-MS/MS analysis; format: ADME, organism-based; details: in vivo
[13] = biological target: Serine/threonine-protein kinase PAK 2 (Homo sapiens) (UniProt Q13177); assay: Binding affinity to wild-type human partial length PAK2 (P151 to R525 residues) expressed in bacterial expression system assessed as remaining unbound target protein level at 1000 nM by Kinomescan method relative to control
[14] = test system: ALK tyrosine kinase receptor (Homo sapiens), Q9UM73 [L1196M]; assay: Binding affinity to wild-type human partial length ALK L1196M mutant (I1088 to E1409 residues) expressed in mammalian expression system assessed as remaining unbound target protein level at 1000 nM by Kinomescan method relative to control; procedure, shortened: as §2
[15] = biological target: Ephrin type-A receptor 7 (Homo sapiens) (UniProt Q15375); assay: Binding affinity to wild-type human partial length EPHA7 (Y608 to S912 residues) expressed in bacterial expression system assessed as remaining unbound target protein level at 1000 nM by Kinomescan method relative to control; procedure, shortened: as §3
[16] = test system: Proto-oncogene tyrosine-protein kinase receptor Ret (Homo sapiens), P07949 [M918T]; assay: Binding affinity to human partial length RET M918T mutant (E713 to D1014 residues) expressed in bacterial expression system assessed as remaining unbound target protein level at 1000 nM by Kinomescan method relative to control
Procedure, shortened: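 KINOMEscan competition-binding profiling across the panel of 468 kinases and mutants, with inhibitor tested at 1 μM. Binding is expressed as percent of control, with DMSO as the reference control.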

MV4-11 [17] = assay: Induction of apoptosis in human MV4-11 cells assessed as decrease in c-MYC level after 2 hrs by immunoblotting analysis; format: functional, cell-based
[18] = biological target: Ribosomal protein S6 kinase alpha-5 (Homo sapiens) (UniProt O75582); assay: Binding affinity to wild-type human partial length C-terminal RPS6KA5 kinase domain 2 (V390 to T718 residues) expressed in bacterial expression system assessed as remaining unbound target protein level at 1000 nM by Kinomescan method relative to control; procedure, shortened: as §2
[19] = biological target: Platelet-derived growth factor receptor alpha (Homo sapiens) (UniProt P16234); assay: Binding affinity to wild-type human partial length PDGFRA (V575 to D1002 residues) expressed in mammalian expression system assessed as remaining unbound target protein level at 1000 nM by Kinomescan method relative to control
Platelet-derived growth factor receptor alpha (Homo sapiens), sequence (P16234 whole entry, the tested form may be a part, canonical isoform): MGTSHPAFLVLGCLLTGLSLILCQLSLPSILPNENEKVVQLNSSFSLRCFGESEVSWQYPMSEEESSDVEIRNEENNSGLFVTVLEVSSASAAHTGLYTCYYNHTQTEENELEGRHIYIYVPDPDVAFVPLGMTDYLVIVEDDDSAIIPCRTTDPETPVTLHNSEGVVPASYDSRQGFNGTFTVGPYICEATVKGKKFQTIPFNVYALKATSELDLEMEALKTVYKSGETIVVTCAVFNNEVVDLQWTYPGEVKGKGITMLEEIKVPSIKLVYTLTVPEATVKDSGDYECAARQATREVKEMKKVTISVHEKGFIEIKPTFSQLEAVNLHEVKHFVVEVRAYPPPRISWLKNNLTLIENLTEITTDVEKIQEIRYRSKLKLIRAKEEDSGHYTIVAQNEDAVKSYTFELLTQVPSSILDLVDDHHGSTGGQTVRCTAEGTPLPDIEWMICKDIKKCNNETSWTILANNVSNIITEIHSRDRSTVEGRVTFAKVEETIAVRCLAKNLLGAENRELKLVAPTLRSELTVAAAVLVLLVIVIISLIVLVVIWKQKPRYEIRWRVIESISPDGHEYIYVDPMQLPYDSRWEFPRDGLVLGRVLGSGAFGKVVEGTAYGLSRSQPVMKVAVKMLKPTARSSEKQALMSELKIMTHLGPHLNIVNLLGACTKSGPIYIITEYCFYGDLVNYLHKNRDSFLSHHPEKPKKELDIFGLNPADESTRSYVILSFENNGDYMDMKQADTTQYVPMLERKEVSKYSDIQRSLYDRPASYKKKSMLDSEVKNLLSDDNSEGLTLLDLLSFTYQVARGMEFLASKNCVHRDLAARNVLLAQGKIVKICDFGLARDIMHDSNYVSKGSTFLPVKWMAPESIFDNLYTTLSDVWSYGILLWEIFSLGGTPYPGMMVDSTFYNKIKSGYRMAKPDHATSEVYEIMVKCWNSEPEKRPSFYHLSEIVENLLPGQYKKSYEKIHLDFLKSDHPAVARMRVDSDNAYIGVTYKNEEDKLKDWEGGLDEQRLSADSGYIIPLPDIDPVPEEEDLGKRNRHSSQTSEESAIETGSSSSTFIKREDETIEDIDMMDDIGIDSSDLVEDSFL

[20] = biological target: Casein kinase I isoform alpha (Homo sapiens) (UniProt P48729); assay: Binding affinity to wild-type human partial length CSNK1A1 (M1 to L450 residues) expressed in mammalian expression system assessed as remaining unbound target protein level at 1000 nM by Kinomescan method relative to control; procedure, shortened: as §1
Casein kinase I isoform alpha (Homo sapiens), sequence (P48729 2-337 limits assumed): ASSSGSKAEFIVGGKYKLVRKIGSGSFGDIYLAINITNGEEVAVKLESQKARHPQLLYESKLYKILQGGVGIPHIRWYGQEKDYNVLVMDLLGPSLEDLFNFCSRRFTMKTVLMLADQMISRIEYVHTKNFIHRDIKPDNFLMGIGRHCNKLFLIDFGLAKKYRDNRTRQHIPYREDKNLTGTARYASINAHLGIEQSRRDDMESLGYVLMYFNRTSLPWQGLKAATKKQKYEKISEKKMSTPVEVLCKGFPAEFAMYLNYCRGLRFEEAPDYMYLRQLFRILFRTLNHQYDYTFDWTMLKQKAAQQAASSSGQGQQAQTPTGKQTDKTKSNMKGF

Ribosomal protein S6 kinase alpha-6 (Homo sapiens), sequence (Q9UK32 whole entry, the tested form may be a part): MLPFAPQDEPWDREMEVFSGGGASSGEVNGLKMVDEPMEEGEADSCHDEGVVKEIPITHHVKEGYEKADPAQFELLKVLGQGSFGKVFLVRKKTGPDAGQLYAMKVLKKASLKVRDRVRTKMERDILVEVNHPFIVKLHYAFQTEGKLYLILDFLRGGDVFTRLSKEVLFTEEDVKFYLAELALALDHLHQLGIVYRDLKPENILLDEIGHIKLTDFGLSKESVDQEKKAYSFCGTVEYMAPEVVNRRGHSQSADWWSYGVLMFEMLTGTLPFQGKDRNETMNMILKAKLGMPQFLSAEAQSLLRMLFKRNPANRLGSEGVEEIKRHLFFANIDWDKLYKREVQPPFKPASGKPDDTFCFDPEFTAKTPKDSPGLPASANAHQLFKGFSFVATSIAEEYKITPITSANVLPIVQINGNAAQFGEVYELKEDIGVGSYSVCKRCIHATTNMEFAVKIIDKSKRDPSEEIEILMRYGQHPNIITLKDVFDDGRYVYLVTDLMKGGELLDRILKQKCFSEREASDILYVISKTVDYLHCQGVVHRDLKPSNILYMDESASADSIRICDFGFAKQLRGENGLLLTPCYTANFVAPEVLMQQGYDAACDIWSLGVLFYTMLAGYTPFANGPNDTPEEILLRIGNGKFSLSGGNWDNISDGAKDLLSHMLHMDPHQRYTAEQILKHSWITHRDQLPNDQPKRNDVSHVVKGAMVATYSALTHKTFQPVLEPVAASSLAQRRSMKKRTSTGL

Molecule `COCCN[C@H]1CC[C@H](Nc2cc(-c3csc(NCC4(C#N)CCOCC4)n3)c(Cl)cn2)CC1` has an Activity [1] of 99%, an Activity [2] of 86% and an Activity [3] of 72%. The Activity [4] was 49%, the Activity [5] was 100% and the Activity [6] was 92%. For the same molecule, the Activity [7] was 38%, the Activity [8] was 57% and the TGI (MV4-11 [9]) was “inactive”. For the same molecule, the Activity [10] was 94%, the Activity [11] was 100% and the MRT inf [12] was 3.48 h. For the same molecule, the Activity [13] was 85%, the Activity [14] was 78% and the Activity [15] was 94%. For the same molecule, the Activity [16] was 90%, the Activity (MV4-11 [17]) was “Dose-dependent effect” and the Activity [18] was 76%. It also gave an Activity [19] of 100% and an Activity [20] of 99%.
